# Screening results from PubChem BioAssay.
# Hits are enriched below; roughly 6.4% of the tested compounds scored in any of these assays.
# PLK1 PBD inh: Plk1 (human) PBD binding inhibition | inhibition, %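 (tested at about 20 µM)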 | Plk1 PBD phosphopeptide binding, fluorescence polarization | 97,000 compounds, 0.13% hits; in the data active = inhibition above about 34%, passing the limit was not always enough
# PostGolgi yeast: growth inhibition of a yeast mutant, post-Golgi transport screen; post-Golgi transport phenotypic cell assay; inhibition, % at 10 µM; 98,000 compounds, 0.9% hits;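 also: yeast cells grown in 1536-well plates; yeast grown about 18 h at 30C before absorbance read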
# PostGolgi ctrl: inhibits growth of the yeast control strain; efflux-deficient yeast background strain, growth absorbance A615, 16 h; inhibition, % at 10 µM; 98,000 compounds, 5% hits
# PLK1 kinase inh: PLK1 (human) kinase inhibition; recombinant PLK1 kinase, TR-FRET peptide phosphorylation; 97,000 compounds, 0.53% hits; inhibition, % at 10 µM;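 active = inhibition of 50% or more in the single-concentration screen; inactive = inhibition below 50%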;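 also: 0% = DMSO max control and 100% = H-89 dihydrochloride min control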
# Rev-RRE block: HIV Rev-RRE protein-RNA interaction inhibition. Rev peptide-RRE RNA binding, FRET. inhibition, % at 8 µM. 97,000 compounds, 0.79% hits;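 active = inhibition above the screen-wide mean plus 3 SD, cut at about 35% in these data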;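 also: 0% = median DMSO wells and 100% = median Neomycin B control wells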
# Target sequence (P05866 whole entry, looked up): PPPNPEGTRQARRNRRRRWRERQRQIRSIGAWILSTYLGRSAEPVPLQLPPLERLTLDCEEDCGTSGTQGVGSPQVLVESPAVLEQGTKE
#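 Test system: Cy5-tagged RRE RNA duplex with fluorescein-tagged Rev peptide; Probe or stimulus: labelled Rev peptide; Schedule: 5 min preincubation and 15 min binding, 25 °C; Signal: FRET fluorescence readout; Evaluation: % inhibition from 671/540 nm acceptor-to-donor ratio, scaled between controls; Control set: DMSO and neomycin B.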
# EphB4 antag: antagonists of human EphB4-ephrin-B2 interaction; EphB4 LBD / TNYL-RAW-Alexa532 peptide, fluorescence polarization; inhibition, % at 7 µM; 97,000 compounds, 0.15% hits; AID 720;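 active = inhibition above the screen-wide mean inhibition plus 3 SD, cut at about 15% in these data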;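 also: 0% = DMSO wells and 100% = excess unlabeled TNYL-RAW peptide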
# Starred values were filed as active, the others as inactive; · = no result shown; [ ] = dose if it differs, or a comment. Rule as the data show it, unless noted: active = inhibition above about 30%; inactive = the rest.
SMILES,PLK1 PBD inh,PostGolgi yeast,PostGolgi ctrl,PLK1 kinase inh,Rev-RRE block,EphB4 antag
CCc1nnc(SCc2ccc(C(=O)OC)o2)n1N,-28,0,-4,-15,3,6
O=C(NNc1ccccn1)C(=O)NNS(=O)(=O)c1ccc(Cl)cc1,-16,3,31*,-3,2,-4
Cc1ccsc1C(C(=O)NC1CCCCC1)N(C(=O)c1csnn1)C1CC1 (centres undefined),16,-2,-3,-15,3,5
Cc1occc1-c1nnc(SCC(=O)Nc2nccs2)n1Cc1ccco1,3,-4,36*,31,1,0
COc1ccc(-c2cc(C(=O)NCCN3CCOCC3)c3ccccc3n2)cc1,-21,-4,7,8,5,5
COc1ccc2c(c1)c1nnc(SC)nc1n2C,-9,58*,87*,-11,7,0
CCN1CCN(CCNC(=O)CS(=O)(=O)Cc2nc(-c3ccc(C)cc3)oc2C)CC1,-9,6,2,65*,1,1
O=C(O)CC(c1cccc2ccccc12)n1cccc1 (centres undefined),5,0,-1,-15,4,-3
O=C(OCn1ncc(Br)c(Br)c1=O)c1ccccc1Cl,-3,108*,34*,-11,3,-1
Cc1cccc(OCCNc2cc(N3CCOCC3)ccc2[N+](=O)[O-])c1,25,-3,66*,-3,0,-5
CC(C)Sc1nc2ccccc2n1CC(N)=O,1,25,6,4,5,0
COc1ccc(/C=C2/SC(c3ccc(C)cc3)=NC2=O)cc1OC,-61,9,21,-33,114*[fluorescence artefact?],-7
C=CCNC(=O)c1onc(CSc2ccc(C(C)C)cc2)c1C(=O)O,-4,-4,33*,-12,-2,1
CCn1c(-c2c[nH]c3ccccc23)n[nH]c1=S,-13,40*,0,-7,2,1
COC(=O)C1=C(CSc2nc3ccccc3o2)NC(=O)NC1c1cc(C)ccc1C (centres undefined),5,-1,49*,-6,3,-8
CC(C)(C)NC(=O)c1cnn(-c2ccccc2)c1NC(=O)c1ccccc1,-7,-2,6,-5,5,-8
CC1(C)NC(=O)N(CC(=O)Nc2nc(-c3ccc(F)cc3)cs2)C1=O,-9,-1,1,-5,0,-5
Clc1ccc(-c2cn3nc4c(nc3n2)CCCC4)cc1,5,4,12,-16,38*,2
COc1ccc(OC)c(NC(=O)c2ccccc2SC)c1,-16,-1,3,-2,3,-9
Clc1ccc(OCCn2c(-c3ccco3)nc3ccccc32)cc1,-18,-3,53*,0,14,-4
O=C(NC1CC2CCC1C2)C1COc2ccccc2O1 (centres undefined),-6,0,31*,-10,2,0
O=C(N/N=C/c1cccc(Oc2ccc([N+](=O)[O-])cc2[N+](=O)[O-])c1)c1cncc(Br)c1,9,0,-1,-10,4,8
O=C(CCCc1nc(-c2ccc(Cl)cc2)no1)Nc1cccnc1,-12,54*,88*,-9,7,1
COc1ccc2c(C)c(C(=O)NCC(C)O)oc2c1OC (centres undefined),1,0,7,-4,4,5
COc1ccc(C2C(C(C)=O)=C(C)N=c3s/c(=C/c4ccc5c(c4)OCO5)c(=O)n32)cc1 (centres undefined),28,-2,14,-8,44*,-1
SMILES,PLK1 PBD inh,PostGolgi yeast,PostGolgi ctrl,PLK1 kinase inh,Rev-RRE block,EphB4 antag
Cc1nc2ccc(C(C(F)(F)F)(C(F)(F)F)C(F)(F)F)cc2[nH]1,2,8,66*,-9,28,6
Cc1c(F)cccc1NC(=O)CSCC(=O)Nc1ccccc1,-15,1,4,-1,0,4
CCOc1ccc(C(=O)NCc2cccnc2)cc1,-16,-1,9,-2,3,4
c1ccc(-c2nc(NCc3cccnc3)c3oc4ccccc4c3n2)cc1,-13,17,55*,-15,9,-2
CCN1N=C(c2cc(Cl)sc2Cl)CSC1=O,-8,·,·,-13,11,-1
COc1ccc(OC)c(-c2cc(C(=O)Nc3c(C)nn(Cc4ccccc4)c3C)no2)c1,-22,9,38*,-3,2,3
N/C(=N\OC(=O)CCC1CCCCC1)c1cccnc1,10,1,33*,1,2,-7
COc1c(C)cc(Br)cc1C(=O)Nc1cccc(NC(=O)c2ccco2)c1,19,31*,56*,-5,4,-9
COC(=O)C1=C(CN2CCN(C)CC2)NC(=O)NC1c1cc(C)ccc1C (centres undefined),8,-4,4,2,7,6
c1nc(NCCN2CCOCC2)c2c3c(sc2n1)CCCCC3,8,-11,14,-2,9,2
COC(/C=C/Nc1ccc(OC)cc1)=C(C#N)C#N,18,0,31*,-4,5,-1
COc1ccc(CNc2nc3c(c(C(F)(F)F)n2)CCCCC3)cc1,·,-6,39*,·,·,·
Clc1cc(Br)ccc1OCCn1ccnc1,13,9,8,-4,5,9
COc1cc([C@@H]2[C@H]3CNCC=C3C(C#N)=C(N)C2(C#N)C#N)ccc1OC(C)C,-13,15,0,-3,50*,-5
Brc1ccc2[nH]c3c(N4CCc5ccccc5C4)ncnc3c2c1,3,42*,76*,-1,3,-2
Cc1ccccc1Cn1nnc(C(=O)Nc2cccc(C)c2C)c1N,-21,1,26,-7,7,-2
CCOC(=O)C1CCN(CC(O)COc2ccc(C(C)(C)C)cc2)CC1 (centres undefined),-10,29,59*,-2,4,-3
CCOC(=O)C1=C(C)N=c2s/c(=C/c3ccco3)c(=O)n2C1c1cccc(OC)c1 (centres undefined),-4,-12,15,-8,15,1
C=CCn1c(N)c(C(=O)NCc2ccco2)sc1=S,10,7,11,-11,5,-3
O=C(CCl)NCc1c(Cl)cccc1-n1cccc1,-41,6,-3,-3,8,4
Cn1c(=O)cc(NCc2ccccc2)[nH]c1=O,·,40*,-5,·,·,·
CC(=O)Nc1cccc(N(C)S(C)(=O)=O)c1,-15,-2,2,-9,2,-1
CC(C)(C)n1nc(-c2ccc(Cl)cc2)c2c(N)ncnc21,-7,1,65*,17,10,-5
CNc1nc(N(C)C)nc(N(C)C)n1,-2,·,·,-24,7,-5
CC1Cc2nc(SCC(=O)Nc3ccc4c(c3)OCO4)n(CCc3ccccc3)c(=O)c2S1 (centres undefined),·,6,1,·,·,·
